The source made the active and inactive calls. The rule behind the calls is not given here.
What was measured:
[1] = system: Cortical neurone; experiment: Induction of dendritogenesis in Sprague-Dawley rat cortical neurons assessed as increase in dendritic arbor complex at 1 nM after 1 hr supplemented with fresh neurobasal medium measured after 71 hrs by Alexa Fluor 488 dye based imaging analysis; type: functional, cell-based
Procedure, shortened: (§1)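 Cortical neurons from timed-pregnant Sprague Dawley rats, about 15,000 cells/well in B27 Neurobasal. On DIV3, dosed 1 h at 0.1% DMSO (10 μM standard; 10 pM–10 μM in concentration-response runs), then medium replaced and grown 71 h. PFA-fixed, MAP2 immunostained with Alexa Fluor 488 secondary, 20x imaging. Blinded Sholl analysis, Nmax = maximum crossings; ≥6 wells over 2 plates from independent dams.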

[2] = system: Cortical neurone; experiment: Induction of dendritogenesis in Sprague-Dawley rat cortical neurons assessed as dendritic arbor complexity at 10 uM after 1 hr supplemented with fresh neurobasal medium measured after 71 hrs by Alexa Fluor 488 dye based imaging analysis; type: functional, cell-based; procedure, shortened: as §1
[3] = organism: Danio rerio; experiment: Induction of acute behavioural changes in wild type zebrafish Singapore at 7 days post-fertilization stage after 1 hr by imaging analysis; type: functional
Procedure, shortened: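 Wild-type Singapore larvae at 7 dpf, 8 per well in 300 μL egg water, rested 1 h at RT. DMSO stocks added (0.4% DMSO), then 1 h RT incubation. After 5 min dark acclimation, a 17-min acoustic/visual stimulus battery was run under IR video. Locomotion was taken as changed pixels. Random-forest out-of-bag accuracy versus vehicle wells was used, n = 21 wells.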

[4] = system: Mus musculus; experiment: Induction of head-twitch response in C57BL/6J mouse assessed as reduction in hallucinogenic potential at 1 to 50 mg/kg, iv measured after 20 mins; type: functional, organism-based
[5] = target: 5-hydroxytryptamine receptor 2A (Rattus norvegicus) (UniProt P14842); details: Sprague-Dawley, 1 uM
Chain of 5-hydroxytryptamine receptor 2A (Rattus norvegicus) (P14842 whole entry): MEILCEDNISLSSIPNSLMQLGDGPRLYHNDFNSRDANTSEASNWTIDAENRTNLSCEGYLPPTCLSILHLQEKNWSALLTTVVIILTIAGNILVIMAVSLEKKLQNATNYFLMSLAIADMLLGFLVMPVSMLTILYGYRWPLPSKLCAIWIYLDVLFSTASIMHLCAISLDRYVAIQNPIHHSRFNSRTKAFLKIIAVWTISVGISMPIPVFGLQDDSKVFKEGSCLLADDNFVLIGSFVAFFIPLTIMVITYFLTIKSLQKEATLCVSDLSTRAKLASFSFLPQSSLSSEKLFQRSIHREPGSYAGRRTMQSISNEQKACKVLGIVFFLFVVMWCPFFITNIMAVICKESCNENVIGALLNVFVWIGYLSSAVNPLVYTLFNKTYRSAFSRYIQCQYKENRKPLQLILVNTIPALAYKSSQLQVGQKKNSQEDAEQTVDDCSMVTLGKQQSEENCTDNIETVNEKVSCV

[6] = system: Mus musculus; experiment: Induction of head-twitch response in iv dosed C57BL/6J mouse assessed as reduction in hallucinogenic potential measured after 20 mins; type: functional, organism-based

SMILES | Activity [2] | further results
CN(C)CCc1c[nH]c2ccccc12 | Active | Activity [1]: Active
CN(C)CCn1ccc2ccccc21 | Active | –
CN(C)CCn1ccc2cc(OCc3ccccc3)ccc21 | Active | –
COc1ccc2c(CCN(C)C)c[nH]c2c1 | – | Activity [3]: Dose-dependent effect; ECmax [3]: 200 µM; Activity [4]: inactive
COc1cccc2ccn(CCN(C)C)c12 | Active | –
COc1ccc2ccn(CCN(C)C)c2c1 | Active | Activity [3]: Dose-dependent effect; ECmax [3]: 200 µM; Activity [4]: Active
CC(C)CCn1ccc2ccccc21 | inactive | –
COc1ccc2[nH]cc(CCN(C)C)c2c1 [MEBUFOTENIN] | – | inhibition [5]: Active; Activity [1]: Active; Activity [3]: Dose-dependent effect; ECmax [3]: 200 µM; Activity [6]: Dose-dependent effect
CN(C)C(=O)Cn1ccc2ccccc21 | inactive | –
CN(C)CCn1ccc2cccc(F)c21 | Active | –
CN(C)CCn1ccc2ccc(F)cc21 | Active | –
CN(C)CCn1ccc2c(OCc3ccccc3)cccc21 | inactive | –
COc1cccc2c1ccn2CCN(C)C | inactive | –
CNC1(c2ccccc2Cl)CCCCC1=O (stereo unspecified) | – | Activity [1]: Active
CN(C)CCn1ccc2cc(F)ccc21 | Active | –
CN(C)CCn1cccc1 | Active | –
CN(C)CCn1ccc2ccc(OCc3ccccc3)cc21 | Active | –
CN(C)CCn1c2ccccc2c2ccccc21 | Active | –
CN(C)CCn1ccc2c(F)cccc21 | inactive | –
CN(C)CCn1cnc2ccccc21 | Active | –
COc1ccc2c(ccn2CCN(C)C)c1.O=C(O)/C=C/C(=O)O | Active | Activity [3]: Dose-dependent effect; ECmax [3]: 200 µM; Activity [4]: inactive
CN(C)CCn1ccc2cccc(OCc3ccccc3)c21 | Active | –
CN(C)CCc1cn(C)c2ccccc12 | Active | –

Source: ChEMBL document CHEMBL4376893, “Identification of Psychoplastogenic N,N-Dimethylaminoisotryptamine (isoDMT) Analogues through Structure-Activity Relationship Studies” (2020)
